Measured values from ChEMBL document CHEMBL3286193, “Discovery of a series of 2,5-diaminopyrimidine covalent irreversible inhibitors of Bruton's tyrosine kinase with in vivo antitumor activity” (J Med Chem, 2014).
Active and inactive are the calls of the source. The rule behind the calls is not given here.

What was measured:
[1] = biological target: Mitogen-activated protein kinase 14 (Homo sapiens) (UniProt Q16539); assay: Inhibition of P38-alpha MAPK (unknown origin) at 0.5 uM by [33P]-ATP filter binding assay
Procedure, shortened: (§1)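 Kinase panel of 18 enzymes; inhibition tested at 0.5 μM. Values are means of duplicates.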

[2] = biological target: Tyrosine-protein kinase Blk (Homo sapiens, UniProt P51451); assay: Inhibition of Blk (unknown origin) after 1 hr by HTRF assay
Procedure, shortened: (§2)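 Recombinant kinases tested by HTRF KinEase protocol. Enzyme preincubated with inhibitor for a fixed 10 min. IC50 values are means of duplicates.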

[3] = biological target: Epidermal growth factor receptor (Homo sapiens, UniProt P00533); assay: Inhibition of EGFR (unknown origin) after 1 hr by HTRF assay
Procedure, shortened: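 Commercial recombinant kinase, assayed in the HTRF KinEase format following the kit protocol. Enzyme and inhibitor were preincubated for a fixed 10 min before the reaction.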

[4] = biological target: T1, Receptor tyrosine-protein kinase erbB-4 (Homo sapiens, UniProt Q15303); assay: Inhibition of HER4 (unknown origin) after 1 hr by HTRF assay; procedure, shortened: as §2
[5] = biological target: Tyrosine-protein kinase ITK/TSK (Homo sapiens, UniProt Q08881); assay: Inhibition of Itk (unknown origin) after 1 hr by HTRF assay; procedure, shortened: as §2
[6] = biological target: Tyrosine-protein kinase JAK3 (Homo sapiens, UniProt P52333); assay: Inhibition of Jak3 (unknown origin) after 1 hr by HTRF assay; procedure, shortened: as §2
[7] = biological target: Tyrosine-protein kinase TXK (Homo sapiens, UniProt P42681); assay: Inhibition of Rlk (unknown origin) after 1 hr by HTRF assay; procedure, shortened: as §2
[8] = biological target: Tyrosine-protein kinase Tec (Homo sapiens, UniProt P42680); assay: Inhibition of Tec (unknown origin) after 1 hr by HTRF assay; procedure, shortened: as §2
[9] = biological target: Tyrosine-protein kinase BTK (Homo sapiens, UniProt Q06187); assay: Irreversible inhibition of Btk phosphorylation at Tyr551 in human Ramos cells at 1 uM incubated for 1 hr followed by compound washout with fresh media measured after 2 hrs by Western blot analysis; assay type: cell-based
Procedure, shortened: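 Ramos cells (5 × 10⁵) seeded overnight, treated with compound 1 h, then washed out with fresh media for 2 h. Cells stimulated with goat anti-human IgM for 3−5 min, lysed by boiling in SDS buffer, and Btk Tyr551 phosphorylation assessed by Western blot.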

JVM-3 = assay: Cytotoxicity against human JVM-3 cells assessed as growth inhibition at 1 to 10 uM after 72 hrs by CellTiter-Glo luminescent cell viability assay; assay type: functional, cell-based
RL = assay: Cytotoxicity against human RL cells assessed as growth inhibition at 1 to 10 uM after 72 hrs by CellTiter-Glo luminescent cell viability assay; assay type: functional, cell-based
SU-DHL10 = assay: Cytotoxicity against human SU-DHL10 cells assessed as growth inhibition at 1 to 10 uM after 72 hrs by CellTiter-Glo luminescent cell viability assay; assay type: functional, cell-based
WSU-DLCL2 = assay: Cytotoxicity against human WSU-DLCL2 cells assessed as growth inhibition at 1 to 10 uM after 72 hrs by CellTiter-Glo luminescent cell viability assay; assay type: functional, cell-based
[10] = Cytotoxicity against human DOHH2 cells assessed as growth inhibition after 72 hrs by CellTiter-Glo luminescent cell viability assay; assay type: functional, DOHH-2; conditions: Homo sapiens, DOHH-2, 72 h
Procedure, shortened: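 Lymphoma cells seeded at 5000 cells/well, incubated 24 h, then exposed to compounds for 72 h. Viability read by CellTiter-Glo luminescence. GI50 from dose−response curves, mean of two or three independent experiments in triplicate.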

[11] = Stability of the compound in FaSSIF assessed as compound remaining at 1 uM measured at 24 hrs by LC-MS analysis; assay type: ADME; conditions: read-out: Stability
Procedure, shortened: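 Compound solutions in FaSSIF shaken at 350 rpm at 37 °C. Samples taken at 2, 6, 10 and 24 h and quantified by LC−MS as % remaining.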

[12] = Clearance in mouse liver microsomes by LC-MS/MS analysis; assay type: ADME; conditions: read-out: CLH
Procedure, shortened: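 Liver microsomes incubated with compound and NADPH at 37 °C. Samples taken at several time points, centrifuged, and supernatants analyzed by LC−MS/MS. t1/2 and CL calculated by first-order kinetics. Testosterone, propranolol and clozapine served as positive controls.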

[13] = Volume of distribution at steady state in ICR mouse at 1 mg/kg, iv by LC-MS analysis; assay type: ADME, organism-based; design: dose 1 mg/kg, route intravenous; conditions: in vivo, read-out: Vdss
Procedure, shortened: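 ICR mice (n = 3) given a single intravenous injection at 1 mg/kg. Blood sampled at various time points and analyzed by LC−MS to derive t1/2, CL and Vss.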

[14] = Plasma concentration in CB17 SCID mouse xenografted with human DOHH2 cells at 10 mg/kg, iv qd administered for 14 days measured at 2 hrs post last dose; assay type: ADME, organism-based, DOHH-2; design: dose 10 mg/kg, route intravenous
Procedure, shortened: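 Female CB17/SCID mice were given 5 × 10⁶ DoHH2 cells subcutaneously. When tumours averaged ~167 mm³, mice were randomised into four groups (n = 6/group). Dosing was by tail-vein injection once daily for 14 consecutive days. Plasma compound levels were determined at 2 and 24 h after the final dose.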

[15] = Plasma concentration in CB17 SCID mouse xenografted with human DOHH2 cells at 20 mg/kg, iv qd administered for 14 days measured at 2 hrs post last dose; assay type: ADME, organism-based, DOHH-2; design: dose 20 mg/kg, route intravenous
Procedure, shortened: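 Same DoHH2 xenograft study in female CB17/SCID mice, tail-vein dosing once daily for 14 days. Plasma compound concentrations determined at 2 and 24 h after the last administration.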

[16] = Antitumor activity against human DOHH2 cells xenografted in CB17 SCID mouse assessed as tumor growth inhibition at 20 mg/kg, iv qd administered for 14 days measured over 14 days of compound treatment relative to vehicle-treated control; conditions: DOHH-2, iv, 336 h, read-out: TGI
DOHH-2 = assay: Antitumor activity against human DOHH2 cells xenografted in iv dosed CB17 SCID mouse assessed as tumor growth inhibition administered as qd for 14 days measured over 14 days of compound treatment; assay type: functional, organism-based
[17] = biological target: Tyrosine-protein kinase CSK (Homo sapiens) (UniProt P41240); assay: Inhibition of CSK (unknown origin) at 0.5 uM by [33P]-ATP filter binding assay; procedure, shortened: as §1
[18] = Binding affinity to glutathione in PBS buffer assessed as glutathione-compound adduct formation at 100 uM at pH 7.4 at 37 degC after 2 hrs
Procedure, shortened: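 Compound (100 μM) incubated with 5 mM glutathione in PBS, pH 7.4, at 37 °C. Checked for GSH−compound adducts after 2 h.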

[19] = biological target: Tyrosine-protein kinase JAK2 (Homo sapiens) (UniProt O60674); assay: Inhibition of JAK2 (unknown origin) at 0.5 uM by [33P]-ATP filter binding assay; procedure, shortened: as §1
[20] = biological target: Tyrosine-protein kinase ABL1 (Homo sapiens) (UniProt P00519); assay: Inhibition of ABL (unknown origin) at 0.5 uM by [33P]-ATP filter binding assay; procedure, shortened: as §1
[21] = biological target: T1, Receptor tyrosine-protein kinase erbB-4; assay: Inhibition of HER4 (unknown origin) at 0.5 uM by [33P]-ATP filter binding assay; procedure, shortened: as §1

T1 sequence (Q15303 whole entry): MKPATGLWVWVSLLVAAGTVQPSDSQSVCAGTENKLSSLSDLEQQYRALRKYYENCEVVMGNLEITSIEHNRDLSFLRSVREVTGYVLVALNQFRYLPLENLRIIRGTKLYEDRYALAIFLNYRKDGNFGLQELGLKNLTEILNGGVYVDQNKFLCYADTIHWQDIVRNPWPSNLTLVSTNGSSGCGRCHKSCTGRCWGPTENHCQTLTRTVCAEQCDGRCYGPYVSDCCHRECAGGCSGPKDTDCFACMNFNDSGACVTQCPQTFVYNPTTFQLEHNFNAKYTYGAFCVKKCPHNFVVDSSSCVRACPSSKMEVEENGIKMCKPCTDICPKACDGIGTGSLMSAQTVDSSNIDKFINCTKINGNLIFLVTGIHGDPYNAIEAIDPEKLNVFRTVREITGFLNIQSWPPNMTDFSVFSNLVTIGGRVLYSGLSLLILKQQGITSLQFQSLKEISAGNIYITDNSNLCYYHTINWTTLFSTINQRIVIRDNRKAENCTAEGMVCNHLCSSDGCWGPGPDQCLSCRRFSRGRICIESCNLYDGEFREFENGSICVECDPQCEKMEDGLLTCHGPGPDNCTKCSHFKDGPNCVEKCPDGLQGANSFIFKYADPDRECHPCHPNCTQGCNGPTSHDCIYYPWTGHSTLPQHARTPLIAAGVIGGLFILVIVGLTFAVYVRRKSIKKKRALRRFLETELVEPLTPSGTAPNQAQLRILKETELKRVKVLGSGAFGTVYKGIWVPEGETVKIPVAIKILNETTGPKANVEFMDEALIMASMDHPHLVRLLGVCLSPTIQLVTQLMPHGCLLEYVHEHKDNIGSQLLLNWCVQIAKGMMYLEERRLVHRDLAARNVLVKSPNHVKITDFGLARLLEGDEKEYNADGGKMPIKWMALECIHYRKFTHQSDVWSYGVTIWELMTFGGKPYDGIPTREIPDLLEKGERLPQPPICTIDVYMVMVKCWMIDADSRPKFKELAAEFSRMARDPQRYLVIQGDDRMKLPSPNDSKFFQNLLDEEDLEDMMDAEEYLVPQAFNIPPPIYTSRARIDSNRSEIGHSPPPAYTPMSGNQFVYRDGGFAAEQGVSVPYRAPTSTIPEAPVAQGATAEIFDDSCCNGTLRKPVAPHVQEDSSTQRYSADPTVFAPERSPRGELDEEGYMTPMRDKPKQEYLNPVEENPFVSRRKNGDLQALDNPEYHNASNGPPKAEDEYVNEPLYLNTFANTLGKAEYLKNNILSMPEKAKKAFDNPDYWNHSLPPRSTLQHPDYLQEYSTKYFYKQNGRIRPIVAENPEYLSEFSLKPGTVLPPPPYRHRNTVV
Tyrosine-protein kinase JAK2 (Homo sapiens), sequence (O60674 whole entry): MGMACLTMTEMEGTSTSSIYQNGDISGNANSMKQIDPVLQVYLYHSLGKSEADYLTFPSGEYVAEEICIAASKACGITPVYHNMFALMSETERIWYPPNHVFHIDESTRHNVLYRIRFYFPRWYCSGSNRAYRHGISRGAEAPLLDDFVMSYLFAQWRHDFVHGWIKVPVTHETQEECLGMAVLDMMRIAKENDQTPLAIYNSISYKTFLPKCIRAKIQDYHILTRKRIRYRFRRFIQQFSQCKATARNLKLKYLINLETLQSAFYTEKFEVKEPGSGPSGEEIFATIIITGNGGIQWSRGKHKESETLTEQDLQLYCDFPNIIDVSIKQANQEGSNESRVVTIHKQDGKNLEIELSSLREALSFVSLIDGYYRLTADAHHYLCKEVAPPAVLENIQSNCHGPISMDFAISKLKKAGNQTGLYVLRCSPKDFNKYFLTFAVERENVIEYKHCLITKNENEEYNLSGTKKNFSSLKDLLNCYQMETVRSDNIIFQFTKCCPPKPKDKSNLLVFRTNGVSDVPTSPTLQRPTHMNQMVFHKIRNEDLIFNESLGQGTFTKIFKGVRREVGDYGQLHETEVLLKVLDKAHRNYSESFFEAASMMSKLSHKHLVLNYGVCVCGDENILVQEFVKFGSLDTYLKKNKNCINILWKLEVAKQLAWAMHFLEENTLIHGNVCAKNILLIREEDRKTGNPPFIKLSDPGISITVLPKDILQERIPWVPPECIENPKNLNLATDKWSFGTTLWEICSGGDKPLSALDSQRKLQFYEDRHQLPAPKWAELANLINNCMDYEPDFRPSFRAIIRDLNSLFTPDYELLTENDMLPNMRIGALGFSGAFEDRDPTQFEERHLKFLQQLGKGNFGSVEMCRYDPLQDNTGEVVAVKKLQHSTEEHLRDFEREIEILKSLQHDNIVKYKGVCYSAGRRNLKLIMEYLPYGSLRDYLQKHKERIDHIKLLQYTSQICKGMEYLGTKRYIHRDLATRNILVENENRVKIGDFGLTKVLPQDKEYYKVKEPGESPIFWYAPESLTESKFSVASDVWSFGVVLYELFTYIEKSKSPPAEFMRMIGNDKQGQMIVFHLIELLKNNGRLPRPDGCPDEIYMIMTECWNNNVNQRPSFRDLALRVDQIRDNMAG
Tyrosine-protein kinase Tec, sequence (P42680 whole entry): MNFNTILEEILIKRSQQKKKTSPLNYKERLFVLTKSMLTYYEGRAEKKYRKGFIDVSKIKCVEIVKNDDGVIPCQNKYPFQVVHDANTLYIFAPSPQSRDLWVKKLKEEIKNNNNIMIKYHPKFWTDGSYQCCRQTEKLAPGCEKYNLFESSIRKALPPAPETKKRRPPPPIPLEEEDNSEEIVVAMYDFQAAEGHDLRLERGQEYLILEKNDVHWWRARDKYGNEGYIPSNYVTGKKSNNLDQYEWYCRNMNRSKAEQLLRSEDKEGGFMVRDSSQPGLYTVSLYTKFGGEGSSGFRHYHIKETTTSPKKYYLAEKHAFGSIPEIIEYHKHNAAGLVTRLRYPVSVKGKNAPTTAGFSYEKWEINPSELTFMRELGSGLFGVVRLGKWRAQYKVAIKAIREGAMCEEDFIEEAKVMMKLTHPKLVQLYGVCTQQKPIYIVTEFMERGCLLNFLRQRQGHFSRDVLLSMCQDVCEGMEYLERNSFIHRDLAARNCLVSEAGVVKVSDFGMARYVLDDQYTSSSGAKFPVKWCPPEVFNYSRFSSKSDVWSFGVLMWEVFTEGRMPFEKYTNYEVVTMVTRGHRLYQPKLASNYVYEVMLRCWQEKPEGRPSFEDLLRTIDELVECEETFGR
Mitogen-activated protein kinase 14 (Homo sapiens), sequence (Q16539 whole entry): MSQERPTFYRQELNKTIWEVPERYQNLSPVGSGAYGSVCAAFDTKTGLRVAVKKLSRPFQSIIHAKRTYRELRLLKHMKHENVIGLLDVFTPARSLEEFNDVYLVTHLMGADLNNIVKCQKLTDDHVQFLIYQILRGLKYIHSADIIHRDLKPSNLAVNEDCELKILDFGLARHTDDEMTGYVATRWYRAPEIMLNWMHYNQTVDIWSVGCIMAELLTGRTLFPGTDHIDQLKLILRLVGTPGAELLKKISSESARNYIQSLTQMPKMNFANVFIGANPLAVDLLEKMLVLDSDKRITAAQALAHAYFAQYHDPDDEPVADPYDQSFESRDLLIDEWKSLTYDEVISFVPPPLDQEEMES
Tyrosine-protein kinase ABL1 (Homo sapiens), sequence (P00519 whole entry): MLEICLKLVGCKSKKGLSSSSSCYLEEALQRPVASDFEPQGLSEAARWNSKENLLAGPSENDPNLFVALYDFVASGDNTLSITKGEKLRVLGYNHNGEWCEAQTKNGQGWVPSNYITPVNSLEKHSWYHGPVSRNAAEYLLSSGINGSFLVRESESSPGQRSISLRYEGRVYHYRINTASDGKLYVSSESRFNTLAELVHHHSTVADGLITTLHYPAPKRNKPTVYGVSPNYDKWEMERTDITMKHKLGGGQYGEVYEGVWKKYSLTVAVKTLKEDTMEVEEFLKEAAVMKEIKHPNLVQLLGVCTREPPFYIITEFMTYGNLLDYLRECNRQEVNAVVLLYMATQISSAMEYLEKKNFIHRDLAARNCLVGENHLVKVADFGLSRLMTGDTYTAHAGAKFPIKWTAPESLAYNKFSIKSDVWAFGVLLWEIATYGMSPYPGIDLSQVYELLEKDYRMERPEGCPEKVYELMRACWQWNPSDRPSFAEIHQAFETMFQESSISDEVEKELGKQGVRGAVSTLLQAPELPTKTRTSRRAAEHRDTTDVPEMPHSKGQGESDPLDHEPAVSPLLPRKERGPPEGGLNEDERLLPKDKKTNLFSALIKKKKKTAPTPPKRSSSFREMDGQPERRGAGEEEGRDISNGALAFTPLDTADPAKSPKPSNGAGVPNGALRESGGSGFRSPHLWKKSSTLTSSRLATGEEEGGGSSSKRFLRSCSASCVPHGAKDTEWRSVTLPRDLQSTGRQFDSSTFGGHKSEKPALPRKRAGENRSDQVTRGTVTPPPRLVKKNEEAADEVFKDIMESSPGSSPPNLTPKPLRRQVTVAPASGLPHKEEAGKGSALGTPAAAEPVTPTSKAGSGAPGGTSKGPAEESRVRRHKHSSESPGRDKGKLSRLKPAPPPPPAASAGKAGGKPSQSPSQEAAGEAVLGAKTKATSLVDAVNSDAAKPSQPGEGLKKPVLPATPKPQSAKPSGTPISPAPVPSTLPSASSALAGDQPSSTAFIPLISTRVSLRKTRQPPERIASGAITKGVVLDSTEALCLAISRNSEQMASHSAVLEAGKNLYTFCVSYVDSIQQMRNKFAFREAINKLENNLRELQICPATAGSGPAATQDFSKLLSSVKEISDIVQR
Tyrosine-protein kinase Blk, sequence (P51451 whole entry): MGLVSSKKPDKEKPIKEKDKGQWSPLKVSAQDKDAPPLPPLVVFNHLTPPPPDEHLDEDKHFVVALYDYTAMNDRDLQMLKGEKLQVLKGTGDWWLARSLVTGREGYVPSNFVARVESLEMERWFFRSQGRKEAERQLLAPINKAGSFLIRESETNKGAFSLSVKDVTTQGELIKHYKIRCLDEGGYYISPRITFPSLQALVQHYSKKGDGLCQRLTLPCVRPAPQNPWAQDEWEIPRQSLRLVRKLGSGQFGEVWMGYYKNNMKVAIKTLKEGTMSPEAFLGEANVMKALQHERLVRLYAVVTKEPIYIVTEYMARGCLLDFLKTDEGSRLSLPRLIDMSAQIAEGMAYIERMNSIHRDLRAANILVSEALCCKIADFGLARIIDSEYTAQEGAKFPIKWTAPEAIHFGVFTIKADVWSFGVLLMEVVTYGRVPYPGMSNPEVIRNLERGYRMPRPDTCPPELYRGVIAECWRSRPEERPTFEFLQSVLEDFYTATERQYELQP

**Q.** Which results are given for `C=CC(=O)Nc1cccc(Nc2ncc(NC(=O)c3cc(NC(=O)c4cccc(C(F)(F)F)c4)ccc3C)cn2)c1`?
**A.** inhibition [1]: Active; IC50 [2]: 2.7 nM; IC50 [3]: 11 nM; IC50 [4]: 5.5 nM; IC50 [5]: > 30000 nM; IC50 [6]: 2680 nM; IC50 [7]: 1.9 nM; IC50 [8]: 8.2 nM; inhibition [9]: Active; growth inhibition (GI) (JVM-3): Active; growth inhibition (GI) (RL): Active; growth inhibition (GI) (SU-DHL10): Active; growth inhibition (GI) (WSU-DLCL2): Active; GI50 [10]: 73 nM; remaining at 24 h, 1 µM [11]: 94%; microsomal CLint [12]: 25.7 µL/min/mg; Vd [13]: 0.2 L/kg; concentration at 2 h [14]: 378 ng/mL; concentration at 2 h [15]: 2100 ng/mL; inhibition in vivo at 20 mg/kg [16]: 66%; growth inhibition (GI) (DOHH-2): Dose-dependent effect; inhibition [17]: Active; Activity [18]: inactive; inhibition [19]: Active; inhibition [20]: Active; inhibition [21]: Active
